Test system: Fibroblast
Experiment: Multiplex assay against human fibroblast
Assay type: toxicity, cell-based
Procedure, shortened: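 Compound was added to live cells that had been stained at seeding with Hoechst33342, BioTracker Green Microtubule Cytoskeleton Dye, MitoTracker Red and Annexin V Alexa Fluor 680, and imaging followed on a CQ1 microscope at 37°C and 5% CO2. CellPathfinder machine-learning gating divided cells into Hoechst high-intensity objects or normal cells, normal cells into healthy, pyknosed or fragmented nuclei, and pyknosed cells into mitotic or apoptotic. Tubulin, mitochondrial-mass and membrane-permeability phenotypes are per cents of healthy-nucleus cells.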

[1] = 12 h, 1 µM, compound concentration 1 uM, replicate 1
[2] = 12 h, 1 µM, compound concentration 1 uM, replicate 2
[3] = 12 h, 10 µM, compound concentration 10 uM, replicate 1
[4] = 12 h, 10 µM, compound concentration 10 uM, replicate 2
[5] = 24 h, 1 µM, compound concentration 1 uM, replicate 1
[6] = 24 h, 1 µM, compound concentration 1 uM, replicate 2
[7] = 24 h, 10 µM, compound concentration 10 uM, replicate 1
[8] = 24 h, 10 µM, compound concentration 10 uM, replicate 2
[9] = 48 h, 1 µM, compound concentration 1 uM, replicate 1
[10] = 48 h, 1 µM, compound concentration 1 uM, replicate 2
[11] = 48 h, 10 µM, compound concentration 10 uM, replicate 1
[12] = 48 h, 10 µM, compound concentration 10 uM, replicate 2

Compound: O=C(Nc1ccc(-c2ccnc(Nc3ccc(N4CCOCC4)cc3)n2)cc1)[C@@H]1CCCN1
- Population Apoptotic (%) [1]: 58%
- Population Fragmented Nuclei (%) [1]: 25%
- Population Healthy Nuclei (%) [1]: 41%
- Population Hoechst High Intensity Objects (%) [1]: 13%
- Population Membrane Permeable-Phenotype (%) [1]: 36%
- Population Mitochondria Different-Phenotype (%) [1]: 11%
- Population Mitotic Cells (%) [1]: 41%
- Population Normal (%) [1]: 87%
- Population Pyknosed Nuclei (%) [1]: 33%
- Population Tubulin-Different-Phenotype (%) [1]: 47%
- Total Cell Count [1]: 100
- Population Apoptotic (%) [2]: 33%
- Population Fragmented Nuclei (%) [2]: 13%
- Population Healthy Nuclei (%) [2]: 76%
- Population Hoechst High Intensity Objects (%) [2]: 7%
- Population Membrane Permeable-Phenotype (%) [2]: 4%
- Population Mitochondria Different-Phenotype (%) [2]: 10%
- Population Mitotic Cells (%) [2]: 66%
- Population Normal (%) [2]: 92%
- Population Pyknosed Nuclei (%) [2]: 10%
- Population Tubulin-Different-Phenotype (%) [2]: 10%
- Total Cell Count [2]: 65
- Population Apoptotic (%) [3]: 39%
- Population Fragmented Nuclei (%) [3]: 35%
- Population Healthy Nuclei (%) [3]: 30%
- Population Hoechst High Intensity Objects (%) [3]: 13%
- Population Membrane Permeable-Phenotype (%) [3]: 28%
- Population Mitochondria Different-Phenotype (%) [3]: 25%
- Population Mitotic Cells (%) [3]: 60%
- Population Normal (%) [3]: 86%
- Population Pyknosed Nuclei (%) [3]: 33%
- Population Tubulin-Different-Phenotype (%) [3]: 74%
- Total Cell Count [3]: 146
- Population Apoptotic (%) [4]: 77%
- Population Fragmented Nuclei (%) [4]: 7%
- Population Healthy Nuclei (%) [4]: 77%
- Population Hoechst High Intensity Objects (%) [4]: 5%
- Population Membrane Permeable-Phenotype (%) [4]: 8%
- Population Mitochondria Different-Phenotype (%) [4]: 28%
- Population Mitotic Cells (%) [4]: 22%
- Population Normal (%) [4]: 94%
- Population Pyknosed Nuclei (%) [4]: 14%
- Population Tubulin-Different-Phenotype (%) [4]: 44%
- Total Cell Count [4]: 65
- Population Apoptotic (%) [5]: 52%
- Population Fragmented Nuclei (%) [5]: 24%
- Population Healthy Nuclei (%) [5]: 52%
- Population Hoechst High Intensity Objects (%) [5]: 9%
- Population Membrane Permeable-Phenotype (%) [5]: 22%
- Population Mitochondria Different-Phenotype (%) [5]: 6%
- Population Mitotic Cells (%) [5]: 47%
- Population Normal (%) [5]: 91%
- Population Pyknosed Nuclei (%) [5]: 23%
- Population Tubulin-Different-Phenotype (%) [5]: 35%
- Total Cell Count [5]: 100
- Population Apoptotic (%) [6]: 60%
- Population Fragmented Nuclei (%) [6]: 7%
- Population Healthy Nuclei (%) [6]: 85%
- Population Hoechst High Intensity Objects (%) [6]: 6%
- Population Membrane Permeable-Phenotype (%) [6]: 3%
- Population Mitochondria Different-Phenotype (%) [6]: 19%
- Population Mitotic Cells (%) [6]: 40%
- Population Normal (%) [6]: 93%
- Population Pyknosed Nuclei (%) [6]: 7%
- Population Tubulin-Different-Phenotype (%) [6]: 10%
- Total Cell Count [6]: 63
- Population Apoptotic (%) [7]: 57%
- Population Fragmented Nuclei (%) [7]: 37%
- Population Healthy Nuclei (%) [7]: 48%
- Population Hoechst High Intensity Objects (%) [7]: 12%
- Population Membrane Permeable-Phenotype (%) [7]: 16%
- Population Mitochondria Different-Phenotype (%) [7]: 21%
- Population Mitotic Cells (%) [7]: 42%
- Population Normal (%) [7]: 87%
- Population Pyknosed Nuclei (%) [7]: 13%
- Population Tubulin-Different-Phenotype (%) [7]: 74%
- Total Cell Count [7]: 156
- Population Apoptotic (%) [8]: 58%
- Population Fragmented Nuclei (%) [8]: 18%
- Population Healthy Nuclei (%) [8]: 64%
- Population Hoechst High Intensity Objects (%) [8]: 1%
- Population Membrane Permeable-Phenotype (%) [8]: 13%
- Population Mitochondria Different-Phenotype (%) [8]: 17%
- Population Mitotic Cells (%) [8]: 41%
- Population Normal (%) [8]: 98%
- Population Pyknosed Nuclei (%) [8]: 17%
- Population Tubulin-Different-Phenotype (%) [8]: 22%
- Total Cell Count [8]: 72
- Population Apoptotic (%) [9]: 60%
- Population Fragmented Nuclei (%) [9]: 29%
- Population Healthy Nuclei (%) [9]: 60%
- Population Hoechst High Intensity Objects (%) [9]: 9%
- Population Membrane Permeable-Phenotype (%) [9]: 26%
- Population Mitochondria Different-Phenotype (%) [9]: 4%
- Population Mitotic Cells (%) [9]: 40%
- Population Normal (%) [9]: 90%
- Population Pyknosed Nuclei (%) [9]: 9%
- Population Tubulin-Different-Phenotype (%) [9]: 27%
- Total Cell Count [9]: 111
- Population Apoptotic (%) [10]: 50%
- Population Fragmented Nuclei (%) [10]: 18%
- Population Healthy Nuclei (%) [10]: 76%
- Population Membrane Permeable-Phenotype (%) [10]: 18%
- Population Mitotic Cells (%) [10]: 50%
- Population Pyknosed Nuclei (%) [10]: 4%
- Population Tubulin-Different-Phenotype (%) [10]: 30%
- Total Cell Count [10]: 101
- Population Apoptotic (%) [11]: 83%
- Population Fragmented Nuclei (%) [11]: 44%
- Population Healthy Nuclei (%) [11]: 50%
- Population Hoechst High Intensity Objects (%) [11]: 22%
- Population Membrane Permeable-Phenotype (%) [11]: 15%
- Population Mitochondria Different-Phenotype (%) [11]: 2%
- Population Mitotic Cells (%) [11]: 16%
- Population Normal (%) [11]: 77%
- Population Pyknosed Nuclei (%) [11]: 4%
- Population Tubulin-Different-Phenotype (%) [11]: 61%
- Total Cell Count [11]: 179
- Population Apoptotic (%) [12]: 33%
- Population Fragmented Nuclei (%) [12]: 32%
- Population Healthy Nuclei (%) [12]: 64%
- Population Hoechst High Intensity Objects (%) [12]: 6%
- Population Membrane Permeable-Phenotype (%) [12]: 20%
- Population Mitochondria Different-Phenotype (%) [12]: 3%
- Population Mitotic Cells (%) [12]: 66%
- Population Normal (%) [12]: 93%
- Population Pyknosed Nuclei (%) [12]: 3%
- Population Tubulin-Different-Phenotype (%) [12]: 53%
- Total Cell Count [12]: 99

From ChEMBL document CHEMBL4689842, “EUbOPEN Chemogenomics Library wave 1” (2021)
